Calls of active or inactive are those of the source. The rule behind the calls is not given here.

Consider 18 molecules from ChEMBL document CHEMBL1137388, “A novel class of potent nonglycosidic and nonpeptidic pan-selectin inhibitors” (2006).

The target of experiment [1] is T1, E-selectin (Homo sapiens) (UniProt P16581).
T1 sequence (whole entry): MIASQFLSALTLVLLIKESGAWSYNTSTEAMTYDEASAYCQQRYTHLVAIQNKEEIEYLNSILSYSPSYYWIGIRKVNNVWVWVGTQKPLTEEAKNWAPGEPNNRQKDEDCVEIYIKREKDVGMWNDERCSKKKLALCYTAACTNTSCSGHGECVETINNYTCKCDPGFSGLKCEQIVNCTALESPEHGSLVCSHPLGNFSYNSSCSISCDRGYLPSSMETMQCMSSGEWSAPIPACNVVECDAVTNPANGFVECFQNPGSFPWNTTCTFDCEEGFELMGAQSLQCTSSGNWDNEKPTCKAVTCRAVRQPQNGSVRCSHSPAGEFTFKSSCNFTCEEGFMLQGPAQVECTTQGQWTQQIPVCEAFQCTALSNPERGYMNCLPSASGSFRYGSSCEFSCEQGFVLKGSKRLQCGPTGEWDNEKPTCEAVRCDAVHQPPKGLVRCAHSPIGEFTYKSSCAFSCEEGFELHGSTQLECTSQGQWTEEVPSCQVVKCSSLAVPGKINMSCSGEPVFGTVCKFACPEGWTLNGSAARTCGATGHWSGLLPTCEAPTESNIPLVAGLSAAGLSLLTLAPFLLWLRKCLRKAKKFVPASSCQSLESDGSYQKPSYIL
Nature of the experiment: Inhibition of sLex binding to E-selectin at 100 uM relative to control by glyco-ELISA assay. The essentials:
(§1)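 Cell-free competitive binding assay. The named selectin is immobilized on microtiter plates, and compound plus sLex-tyrosine sulfate on biotinylated polyacrylamide are added. After incubation, bound ligand is detected by streptavidin-peroxidase, OD 414 nm, with empty-plate absorbance subtracted. Wells coated only with sLex define 0%; EDTA (blocks Ca2+-dependent binding) defines 100% inhibition.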

The target in experiment [2] is T2, P-selectin (Homo sapiens) (UniProt P16109).
T2 sequence (whole entry): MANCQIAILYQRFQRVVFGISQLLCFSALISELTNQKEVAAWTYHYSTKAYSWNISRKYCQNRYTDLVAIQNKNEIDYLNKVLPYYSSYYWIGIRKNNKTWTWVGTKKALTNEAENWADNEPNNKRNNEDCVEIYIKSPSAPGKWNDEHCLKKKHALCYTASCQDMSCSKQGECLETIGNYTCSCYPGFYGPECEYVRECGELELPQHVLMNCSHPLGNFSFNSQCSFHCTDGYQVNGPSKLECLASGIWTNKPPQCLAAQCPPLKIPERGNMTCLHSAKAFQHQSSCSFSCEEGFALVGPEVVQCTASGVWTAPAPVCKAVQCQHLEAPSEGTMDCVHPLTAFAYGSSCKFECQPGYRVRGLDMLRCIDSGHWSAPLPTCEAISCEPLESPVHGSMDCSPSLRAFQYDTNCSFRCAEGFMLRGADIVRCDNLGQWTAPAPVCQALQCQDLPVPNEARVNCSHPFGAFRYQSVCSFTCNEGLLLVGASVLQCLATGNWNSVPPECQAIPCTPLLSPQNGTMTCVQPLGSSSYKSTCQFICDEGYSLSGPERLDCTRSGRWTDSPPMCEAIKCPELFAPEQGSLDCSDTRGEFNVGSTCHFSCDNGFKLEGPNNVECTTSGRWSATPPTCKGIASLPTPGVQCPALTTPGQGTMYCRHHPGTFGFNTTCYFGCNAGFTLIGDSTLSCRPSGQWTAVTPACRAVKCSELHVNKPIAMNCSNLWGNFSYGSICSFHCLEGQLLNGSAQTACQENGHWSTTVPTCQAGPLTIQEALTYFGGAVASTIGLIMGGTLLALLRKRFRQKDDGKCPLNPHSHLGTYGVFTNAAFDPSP
The experiment can be described thus: Inhibition of sLex binding to P-selectin at 500 uM relative to control by glyco-ELISA assay. In short, it runs like this:
as §1
(In general: In an ELISA, binding on a coated surface is turned into a signal by an enzyme label.)

A short description of experiment [3]: Inhibition of MM6 cell adhesion to BAEC at 100 uM relative to control by static assay. Format: functional. The essentials:
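BAEC monolayers (passage 1-3, 7 days after seeding) stimulated with 20 ng/mL TNFα for 4 or 16 h, test agent in DMSO or vehicle for 20 min at 37 °C/5% CO2. After washing, leukocytes added at 1 × 10^6 cells/mL for 30 min at 37 °C. Non-adherent cells washed off, adherent cells counted microscopically. TNFα-stimulated adhesion set to 100%. Single concentration, 100 µM.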

Experiment [4] concerns the target T3, L-selectin (Homo sapiens) (UniProt P14151).
T3 sequence (whole entry): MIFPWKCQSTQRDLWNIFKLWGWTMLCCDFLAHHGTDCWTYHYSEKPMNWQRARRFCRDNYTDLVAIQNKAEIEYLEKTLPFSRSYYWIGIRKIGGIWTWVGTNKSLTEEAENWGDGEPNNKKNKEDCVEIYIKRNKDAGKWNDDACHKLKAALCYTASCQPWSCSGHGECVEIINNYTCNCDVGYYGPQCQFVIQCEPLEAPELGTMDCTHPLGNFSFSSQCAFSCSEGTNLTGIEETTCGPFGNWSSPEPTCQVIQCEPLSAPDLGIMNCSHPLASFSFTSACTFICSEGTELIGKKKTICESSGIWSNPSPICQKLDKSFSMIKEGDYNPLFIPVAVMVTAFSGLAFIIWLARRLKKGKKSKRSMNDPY
Nature of the experiment: Inhibition of sLex binding to L-selectin at 500 uM relative to control by glyco-ELISA assay. In short, it runs like this: as §1

The next experiment has as its system MONO-MAC-6. Nature of the experiment: Viability of MM6 cells at 100 uM by Roche-XTT assay relative to control. Format: functional, Homo sapiens. The essentials:
(§2)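 XTT assay: metabolically active cells convert yellow tetrazolium XTT to orange formazan. Untreated control viability set to 100%. Cells were BAEC or MM6 as named in each line; MM6 tested at 100 µM.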
Background: Tetrazolium assays rely on reduction of a dye to a coloured formazan, in cell work by metabolically active cells.

In the next experiment the test system is AEC. The experiment can be described thus: Viability of BAEC by Roche-XTT assay relative to control. Format: functional, Bos taurus. Also noted: concentration or dose not given beside the values. In short, it runs like this:
as §2

Experiment [5] in a line: Viability in ATP-lite assay relative to control. In kind it is functional. Also noted: concentration or dose not given beside the values.
The target in experiment [6] is T1, E-selectin (Homo sapiens). Nature of the experiment: Inhibition of sLex binding to E-selectin at 500 uM relative to control by glyco-ELISA assay. In short, it runs like this:
as §1

The next experiment concerns Mus musculus. Nature of the experiment: Reduction in proteose peptone-induced PMN extravasation in C57BL/J mouse peritonitis model at 100 mg/kg. The arrangement: dose 100 mg/kg. Format: functional, organism-based.

For the molecule `CCCCCCCCCCOc1cccc(OCCCCCC(=O)N(Cc2ccc(C(=O)O)cc2)c2cccc(C(=O)O)c2)c1`, the inhibition stood at 42% in experiment [1], 103% in [2] and 103% in [4]. Also, the inhibition at 100 µM in experiment [3] was 70%. The Activity in the experiment on MONO-MAC-6 was 101%; in the experiment with AEC, 20%; in experiment [5], 4%.
`CCCCCCCCCCOc1cc(OCCCCCCCCCC)cc(OCCCCCC(=O)N(c2ccc(C(=O)O)cc2)c2cccc(C(=O)O)c2)c1`: the inhibition worked out at 58% in experiment [2] and 53% in experiment [4].
On to `CCCCCCCCCCOc1cc(OCCCCCCCCCC)cc(OCCCCCCON=C(c2ccc(Cl)cc2)c2ccc(Cl)cc2)c1`, for which the inhibition in experiment [1] is 2%; in experiment [2] it was 2%; in experiment [4], 5%. The inhibition at 100 µM in [3] came out at 24%.
As for `CCCCCCCCCCOc1cc(OCCCCCCCCCC)cc(OCCCCCC(=O)N(Cc2ccc(C(=O)O)cc2)c2ccc(C(=O)O)cc2)c1`, the results for the inhibition in experiment [2] and in experiment [4] were 49% and 50%, respectively. Further, the inhibition at 100 µM in [3] was 56%. The molecule further gave an Activity with AEC of 36%.
Take `CCCCCCCCCCOc1cccc(OCCCCCC(=O)N(Cc2ccc(C(=O)O)cc2)c2ccc(C(=O)O)cc2)c1`: in experiment [3], the inhibition at 100 µM was 93%. For the same molecule, the Activity with AEC is given as 100%.
Consider `CCCCCCCCCCOc1cc(OCCCCCCCCCC)cc(OCCCCCCN(Cc2ccc(C(=O)O)cc2)c2ccc(C(=O)O)cc2)c1`, for which the inhibition at 100 µM in experiment [3] came to 100%. The Activity in the experiment on MONO-MAC-6 is reported as 10%.
As for `CCCCCCCCCCOc1cc(OCCCCCCCCCC)cc(OCCCCCCON=C(c2ccc(C(=O)O)cc2)c2ccc(C(=O)O)cc2)c1`, the values for the inhibition in [2] and in [4] were 2% and 6%, respectively. Besides, the inhibition at 100 µM in experiment [3] was 90%. Further, the values for the Activity with MONO-MAC-6 and with AEC were 84% and 110%, respectively.
As for `O=C(O)c1ccc(N(C(=O)CCCCCBr)c2ccc(C(=O)O)cc2)cc1`, the inhibition amounted to 5% in [1], 12% in experiment [2] and 6% in [4]. In addition, the inhibition at 100 µM in experiment [3] was determined as 4%.
Regarding `CCCCCCCCCCOc1cccc(OCCCCCC(=O)N(Cc2ccc(C(=O)OC)cc2)c2ccc(C(=O)OC)cc2)c1`, the inhibition in experiment [1] came to 65%; in experiment [2], 78%; in experiment [4], 75%. The inhibition at 100 µM in experiment [3] is 26%. Moreover, the Activity with MONO-MAC-6 was 80%; in experiment [5], 68%.
For `CCCCCCCCCCOc1cccc(OCCCCCC(=O)N(Cc2ccc(C(=O)OC)cc2)c2cccc(C(=O)OC)c2)c1`, the inhibition in [1] amounted to 18%; in [2], 79%; in experiment [4], 86%. For the same molecule, the inhibition at 100 µM in experiment [3] was determined as 45%. The Activity in the experiment with MONO-MAC-6 turned out to be 98%; with AEC, 99%; in experiment [5], 62%.
As for `CCCCCCCCCCOc1cc(OCCCCCCCCCC)cc(OCCCCCCO/N=C(/c2ccc(C(=O)O)cc2)c2cccc(C(=O)O)c2)c1`, the inhibition in [2] is 34%; in [4], 50%. The inhibition at 100 µM in [3] was 100%.
In the same order, the values of `CCCCCCCCCCOc1cc(OCCCCCCCCCC)cc(OCCCCCC(=O)N(Cc2ccc(C(=O)OC)cc2)c2ccc(C(=O)OC)cc2)c1` are 27%, 26% and 26%.
For the molecule `CCCCCCCCCCOc1cc(OCCCCCCCCCC)cc(OCCCCCC(=O)N(Cc2ccc(C(=O)O)cc2)c2cccc(C(=O)O)c2)c1`, the results for the inhibition in experiment [1], in [2] and in experiment [4] were 43%, 95% and 92%, respectively. Besides, the inhibition at 100 µM in experiment [3] was determined as 82%. The Activity came out at 11% with MONO-MAC-6, 46% in the experiment on AEC and 0% in [5].
Regarding `CCCCCCCCCCOc1cc(OCCCCCCCCCC)cc(OCCCCCC(=O)N(c2ccc(C(=O)OC)cc2)c2ccc(C(=O)OC)c(C(=O)OC)c2)c1`, the inhibition in experiment [6] amounted to 73%; in [2] it was 90%; in [4], 95%. Further, the inhibition at 100 µM in experiment [3] was found to be 115%. Also, the Activity in the experiment with MONO-MAC-6 is given as 50%; in the experiment with AEC, 90%; in experiment [5], 58%.
Take `O=C(O)c1ccc(N(C(=O)CCCCCBr)c2cccc(C(=O)O)c2)cc1`: the inhibition in [2] was 19%; in [4], 5%. Further, the inhibition at 100 µM in experiment [3] amounted to 2%. In the experiment with AEC, this molecule had an Activity of 75%.
As for `CC(=O)N[C@H]1[C@H]([C@H](O)[C@H](O)CO)O[C@@](O[C@H]2[C@@H](O)[C@@H](CO)O[C@@H](O[C@@H]([C@H](O[C@@H]3O[C@@H](C)[C@@H](O)[C@@H](O)[C@@H]3O)[C@H](C=O)NC(C)=O)[C@H](O)CO)[C@@H]2O)(C(=O)O)C[C@@H]1O` [SIALYL LEWIS X], the inhibition at 100 µM in experiment [3] came to 41%. In the experiment with Mus musculus, the outcome was inactive.
Take `CCCCCCCCCCOc1cc(OCCCCCCCCCC)cc(OCCCCCC(=O)N(c2ccc(C(=O)OC)cc2)c2ccc(C(=O)OC)cc2)c1`: the inhibition in experiment [6] worked out at 5%; in experiment [2], 16%; in experiment [4], 16%. In addition, the inhibition at 100 µM in experiment [3] was 10%.
Consider `CCCCCCCCCCOc1cc(OCCCCCCCCCC)cc(OCCCCCCN(Cc2ccc(C(=O)OC)cc2)c2ccc(C(=O)OC)cc2)c1`, for which the inhibition at 100 µM in experiment [3] stood at 61%. For the same molecule, the Activity in the experiment on MONO-MAC-6 was 5%; in the experiment with AEC it was 111%.

As a reminder, the inhibition is the change of the read-out against control, counted positive when it falls.
